Measurements taken from ChEMBL document CHEMBL1154523, “Design and synthesis of N-methylmaleimide indolocarbazole bearing modified 2-acetamino acid moieties as Topoisomerase I inhibitors” (Bioorg Med Chem Lett, 2009).
Calls of active or inactive are those of the source. No cut-off for these calls is given here.

What was measured:
[1] = tested on: A549; assay: Cytotoxicity against human A549 cells by MTT assay; assay type: functional, cell-based
Summary of the method: (§1)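 MTT assay on five human tumour lines: HT-29 colon carcinoma, HCT-8 ileocecal adenocarcinoma, Bel-7402 hepatoma, A549 non-small cell lung carcinoma and MCF-7 breast carcinoma.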

[2] = tested on: MCF7; assay: Cytotoxicity against human MCF7 cells by MTT assay; assay type: functional, cell-based; summary of the method: as §1
[3] = molecular target: T1, DNA topoisomerase 1 (Homo sapiens) (UniProt P11387); assay: Inhibition of topoisomerase 1 assessed as conversion of supercoiled DNA to open circular DNA at 100 uM
T1 sequence (whole entry): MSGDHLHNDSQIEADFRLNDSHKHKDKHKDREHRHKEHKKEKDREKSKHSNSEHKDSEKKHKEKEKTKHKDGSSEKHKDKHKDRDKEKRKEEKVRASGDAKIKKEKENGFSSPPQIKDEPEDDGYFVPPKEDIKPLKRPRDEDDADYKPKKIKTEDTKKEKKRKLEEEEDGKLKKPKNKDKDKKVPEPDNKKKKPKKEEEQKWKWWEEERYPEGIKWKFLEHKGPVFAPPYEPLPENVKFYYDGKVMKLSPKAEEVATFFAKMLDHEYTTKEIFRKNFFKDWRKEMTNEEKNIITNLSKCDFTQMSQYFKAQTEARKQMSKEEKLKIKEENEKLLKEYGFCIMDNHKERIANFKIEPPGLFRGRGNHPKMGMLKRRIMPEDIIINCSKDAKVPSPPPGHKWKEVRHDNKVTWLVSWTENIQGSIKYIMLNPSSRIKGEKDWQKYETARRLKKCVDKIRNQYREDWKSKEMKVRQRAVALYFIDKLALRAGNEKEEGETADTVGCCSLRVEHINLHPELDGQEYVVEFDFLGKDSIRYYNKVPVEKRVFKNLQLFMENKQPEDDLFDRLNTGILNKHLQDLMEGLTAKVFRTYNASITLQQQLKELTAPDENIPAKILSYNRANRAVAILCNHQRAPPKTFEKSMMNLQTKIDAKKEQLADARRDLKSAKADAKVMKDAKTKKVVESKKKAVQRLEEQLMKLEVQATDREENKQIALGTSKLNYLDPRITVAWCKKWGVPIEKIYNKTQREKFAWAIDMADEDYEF
Summary of the method: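 A commercial TOPO I drug screening kit was used with a supercoiled plasmid DNA substrate. Activity was read as conversion of supercoiled DNA (Form I) to open circular DNA, with camptothecin as reference inhibitor.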

[4] = tested on: Bel-7402; assay: Cytotoxicity against human Bel7402 cells by MTT assay; assay type: functional, cell-based; summary of the method: as §1
[5] = tested on: HCT-8; assay: Cytotoxicity against human HCT8 cells by MTT assay; assay type: functional, cell-based; summary of the method: as §1
[6] = tested on: HT-29; assay: Decrease in topoisomerase 1 expression in human HT-29 cells at 20 uM after 24 hrs relative to control; assay type: functional, cell-based
Summary of the method: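 TOPO I protein level in HT-29 cells was probed after 24 h incubation by the common protocols with a commercial TOPO I antibody. Levels were compared with a control group.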

[7] = tested on: HT-29; assay: Cytotoxicity against human HT-29 cells by MTT assay; assay type: functional, cell-based; summary of the method: as §1
[8] = tested on: HT-29; assay: Cell cycle arrest in human HT-29 cells assessed as accumulation of Sub-G1 phase at 20 uM after 24 hrs by flow cytometry relative to control; assay type: functional
Summary of the method: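 HT-29 cells were exposed for 24 h. Apoptosis was scored by flow cytometry as the percentage of cells in the Sub-G1 phase, compared against an untreated control group.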

Row | Activity [3] | Compound | IC50 [1] | IC50 [2] | IC50 [4] | IC50 [5] | Activity [6] | IC50 [7] | Activity [8]
1 | Active | CCN1CCN(C(=O)C(CC(C)C)NC(=O)Cn2c3ccccc3c3c4c(c5c6ccccc6[nH]c5c32)C(=O)N(C)C4=O)CC1 (configuration not stated) | 7.94 µM | 2.44 µM | > 10 µM | > 10 µM | Active | 3.48 µM | 8.86%
2 | – | CC(C)C(NC(=O)Cn1c2ccccc2c2c3c(c4c5ccccc5[nH]c4c21)C(=O)N(C)C3=O)C(=O)O (configuration not stated) | > 10 µM | > 10 µM | > 10 µM | > 10 µM | – | > 10 µM | –
3 | – | COC(=O)C(CC(C)C)NC(=O)Cn1c2ccccc2c2c3c(c4c5ccccc5[nH]c4c21)C(=O)N(C)C3=O (configuration not stated) | > 10 µM | > 10 µM | > 10 µM | > 10 µM | – | > 10 µM | –
4 | – | COC(=O)CNC(=O)Cn1c2ccccc2c2c3c(c4c5ccccc5[nH]c4c21)C(=O)N(C)C3=O | 2.13 µM | 2.23 µM | > 10 µM | > 10 µM | – | 2.88 µM | –
5 | – | CN1C(=O)c2c(c3c4ccccc4n(CC(=O)NC(Cc4ccccc4)C(=O)O)c3c3[nH]c4ccccc4c23)C1=O (configuration not stated) | > 10 µM | > 10 µM | > 10 µM | > 10 µM | – | > 10 µM | –
6 | – | CC(C)CC(NC(=O)Cn1c2ccccc2c2c3c(c4c5ccccc5[nH]c4c21)C(=O)N(C)C3=O)C(=O)O (configuration not stated) | > 10 µM | > 10 µM | > 10 µM | > 10 µM | – | > 10 µM | –
7 | – | COC(=O)C(C)NC(=O)Cn1c2ccccc2c2c3c(c4c5ccccc5[nH]c4c21)C(=O)N(C)C3=O (configuration not stated) | > 10 µM | > 10 µM | > 10 µM | > 10 µM | – | > 10 µM | –
8 | – | COC(=O)C(NC(=O)Cn1c2ccccc2c2c3c(c4c5ccccc5[nH]c4c21)C(=O)N(C)C3=O)C(C)C (configuration not stated) | > 10 µM | > 10 µM | > 10 µM | > 10 µM | – | > 10 µM | –
9 | – | COC(=O)C(Cc1ccccc1)NC(=O)Cn1c2ccccc2c2c3c(c4c5ccccc5[nH]c4c21)C(=O)N(C)C3=O (configuration not stated) | > 10 µM | > 10 µM | > 10 µM | > 10 µM | – | > 10 µM | –
10 | – | CN1C(=O)c2c(c3c4ccccc4n(CC(=O)NCC(=O)O)c3c3[nH]c4ccccc4c23)C1=O | > 10 µM | > 10 µM | > 10 µM | > 10 µM | – | > 10 µM | –
11 | Active | CCN1CCN(C(=O)C(Cc2ccccc2)NC(=O)Cn2c3ccccc3c3c4c(c5c6ccccc6[nH]c5c32)C(=O)N(C)C4=O)CC1 (configuration not stated) | 1.86 µM | 1.91 µM | 1.91 µM | 1.09 µM | Active | 2.88 µM | 10.3%
12 | – | CC(NC(=O)Cn1c2ccccc2c2c3c(c4c5ccccc5[nH]c4c21)C(=O)N(C)C3=O)C(=O)O (configuration not stated) | > 10 µM | > 10 µM | > 10 µM | > 10 µM | – | > 10 µM | –
13 | – | CC(NC(=O)Cn1c2ccccc2c2c3c(c4c5ccccc5[nH]c4c21)C(=O)N(C)C3=O)C(=O)N1CCOCC1 (configuration not stated) | > 10 µM | > 10 µM | > 10 µM | > 10 µM | – | > 10 µM | –
14 | – | CN1C(=O)c2c(c3c4ccccc4n([C@@H]4O[C@H](CO)[C@@H](O)[C@H](O)[C@H]4O)c3c3[nH]c4ccccc4c23)C1=O | > 10 µM | > 10 µM | 6.68 µM | > 10 µM | – | 7.44 µM | –
15 | Active | CC(C)C(NC(=O)Cn1c2ccccc2c2c3c(c4c5ccccc5[nH]c4c21)C(=O)N(C)C3=O)C(=O)N1CCOCC1 (configuration not stated) | 5.11 µM | > 10 µM | > 10 µM | > 10 µM | Active | 2.66 µM | 2.49%
16 | Active | CC(C)CC(NC(=O)Cn1c2ccccc2c2c3c(c4c5ccccc5[nH]c4c21)C(=O)N(C)C3=O)C(=O)N1CCN(C)CC1 (configuration not stated) | 1.84 µM | 1.94 µM | 2.23 µM | > 10 µM | Active | 1.26 µM | 14.33%
